In ChEMBL document CHEMBL4513216, “Probing the Open Global Health Chemical Diversity Library for Multistage-Active Starting Points for Next-Generation Antimalarials” (ACS Infect Dis, 2020) one finds cytotoxicity data, which are given here for 72 compounds.

The data set can be described thus: Toxicity liver stage against HepG2, at 10uM. The class given is cell-based. Set-up: test concentration 10 uM, cell line HepG2-A16-CD81EGFP. The settings on record: human, HepG2-A16-CD81EGFP cells; read-out: INHIBITION
In a few lines: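 Uninfected HepG2-A16-CD81EGFP cells, 3 × 10^3 per well, 1536-well, plated on prespotted compound at 10 μM final, parasite-free screening media added to match infected plates; puromycin 10 μM positive, DMSO 0.5% negative; run in parallel with 48 h PbLuc assay at 37 °C, 5% CO2; viability by CellTiter-Glo luminescence, normalized to controls.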

`CCCS(=O)(=O)N1CCC2(CCC(=O)N(Cc3ccccc3)C2)CC1`: the cytotoxicity at 10 µM came to 11.2%.

`Cc1ncsc1C(=O)NCCOc1ncc(Cl)cc1Cl`: the cytotoxicity at 10 µM came out at 7.67%.

Take `CCn1cnnc1CNC(=O)CCC(=O)c1ccc2c(c1)OCCO2`: the cytotoxicity at 10 µM was -3.59%.

For `O=C(Nc1ccc(F)c(F)c1)N1CCC2(CCC(=O)N(C3CC3)C2)CC1`, the cytotoxicity at 10 µM was -0.381%.

For the compound `Cc1cc(C)c(CNC(=O)N2CCCN(C(=O)C(C)C)CC2)c(C)c1`, the cytotoxicity at 10 µM was 12.3%.

Take `CCc1n[nH]c(C2CN(C(=O)c3ccc4c(c3)CCC4)CCO2)n1` (configuration not stated): the cytotoxicity at 10 µM is -13.1%.

As for `CS(=O)(=O)CCN1CC(c2ccccc2)(c2ccccc2)CCC1=O`, the cytotoxicity at 10 µM was 0.623%.

`O=C(CC1CC1)N[C@@H]1CN(Cc2ccoc2)C[C@@H]2CCCO[C@@H]21`: the cytotoxicity at 10 µM worked out at 7.83%.

As for `CC(C)c1nc(CS(=O)(=O)Cc2noc(C3CC3)n2)cs1`, the cytotoxicity at 10 µM came to 6.16%.

Consider `CNC(=O)C1CCCN(c2nc3c(-c4ccccc4)csc3c(=O)[nH]2)C1` (configuration not stated), for which the cytotoxicity at 10 µM is -1.03%.

Consider `Cc1ccc2nc(NCCCN3CCCCCC3=O)n(C)c(=O)c2c1`, for which the cytotoxicity at 10 µM was determined as 7.04%.

With `COCC1c2c(cnn2C)CCN1Cc1ccc(F)cc1` (configuration not stated), the cytotoxicity at 10 µM was -10.6%.

Regarding `c1c[nH]c2nc(C3CCCNC3)nc-2c1` (configuration not stated), the cytotoxicity at 10 µM came out at 8.35%.

With `CSc1ccc(NCC(=O)NC(=O)NCC(F)(F)F)cc1F`, the cytotoxicity at 10 µM is -7.91%.

Take `O=C(CCCOCc1ccccc1)N1CCCC(n2cncn2)C1` (configuration not stated): the cytotoxicity at 10 µM is -17.5%.

As for `CC(=O)N1CCCCC1c1cc(C(=O)N2CCOCC2)[nH]n1` (configuration not stated), the cytotoxicity at 10 µM is -3.68%.

Turning to `O=C(c1ccsc1)N1CCc2c(CNc3nccs3)n[nH]c2C1`, the cytotoxicity at 10 µM is 10.9%.

Regarding `CCS(=O)(=O)N1CCc2ncnc(C)c2CC1`, the cytotoxicity at 10 µM is -0.0192%.

Take `N#Cc1ccc(SCCC(=O)NC(N)=O)cc1`: the cytotoxicity at 10 µM is -2.66%.

For `Cc1nc(Oc2ccccc2Cl)sc1C(=O)O`, the cytotoxicity at 10 µM was -11.9%.

`CCCN(CC(=O)N1CCNCC1)C(=O)c1cccc(Cl)c1`: the cytotoxicity at 10 µM stood at 10.7%.

Consider `CN(CCOc1ccc(C#N)cc1)CC1CCS(=O)(=O)C1` (configuration not stated), for which the cytotoxicity at 10 µM was -6.94%.

Turning to `CC(C)c1nnc(NC(=O)NCc2cccnc2NCCN(C)C)s1`, the cytotoxicity at 10 µM amounted to 3.92%.

Turning to `FC(F)(F)c1ccc(-c2cnc(C3CCCN3)cn2)cc1` (configuration not stated), the cytotoxicity at 10 µM was -1.12%.

In the case of `c1coc(CNc2ncc3c(n2)C2(CCNC2)COC3)c1` (configuration not stated), the cytotoxicity at 10 µM was 10.7%.

On to `CCOc1ccc2[nH]c(=O)c(CN3CCCC3c3ccccn3)cc2c1` (configuration not stated), for which the cytotoxicity at 10 µM is -7.04%.

Regarding `CCC(C(=O)N(Cc1ccccc1OC)C1CC1)n1cccn1` (configuration not stated), the cytotoxicity at 10 µM was -44%.

For `Cc1cc(C)n(CC2CN(c3nnc(C)c(C)c3C#N)CCO2)n1` (configuration not stated), the cytotoxicity at 10 µM was -18.2%.

On to `CN(C)C(=O)CN1CCOCC2(CCN(CC3CCOCC3)CC2)C1`, for which the cytotoxicity at 10 µM was determined as 8.55%.

`O=C(Cn1cc(C(=O)O)ccc1=O)NCc1ccc(F)cc1Cl`: the cytotoxicity at 10 µM is -0.581%.

Consider `Cn1nc(C(=O)NCc2cccc(Cn3ccnc3)c2)ccc1=O`, for which the cytotoxicity at 10 µM came to 8.53%.

As to `CCc1nnc2n1CCN(Cc1cc(Cl)c3c(c1)OCCO3)C2`, the cytotoxicity at 10 µM is -8.95%.

As for `CC(C)CC(NC(=O)c1ccco1)c1nc2cccnc2n1C` (configuration not stated), the cytotoxicity at 10 µM amounted to 6.08%.

For the compound `Cc1nc(Nc2ccccn2)cc(C2CCCN2C2CCOCC2)n1` (configuration not stated), the cytotoxicity at 10 µM was -18.1%.

As to `COCc1cccc(C(=O)N2CCCCC2c2nccs2)c1` (configuration not stated), the cytotoxicity at 10 µM was -2.06%.

Consider `CC(C)CCC1=NC2(CCN(C(=O)N3CCN(C)CC3)CC2)C(=O)N1`, for which the cytotoxicity at 10 µM is -6.08%.

Consider `CN1[C@H](CN2CCCC2)C[C@@H]2CN(C(=O)Cc3ccsc3)CC[C@@H]21`, for which the cytotoxicity at 10 µM was -3.45%.

Take `CC(=O)NCc1nc(CC(C)C)nn1-c1cccc(C)c1`: the cytotoxicity at 10 µM turned out to be 6.54%.

Consider `CS(=O)(=O)CC(=O)N1C[C@H]2CCC[C@@]2(COc2ccccn2)C1`, for which the cytotoxicity at 10 µM is -99.2%.

Regarding `COc1ccc(CN2CCC=C(C(C)NC(C)=O)C2)cc1` (configuration not stated), the cytotoxicity at 10 µM is -5.5%.

On to `CN(CCO)C(=O)c1coc(CN2CCN(c3ccccc3F)CC2)n1`, for which the cytotoxicity at 10 µM was 15.7%.

As to `CCn1c(C)nnc1Sc1nn2cc(C)nc2s1`, the cytotoxicity at 10 µM is -1.99%.

With `Cc1ccccc1C(C)NC(=O)CN1CCN(Cc2cccs2)CC1` (configuration not stated), the cytotoxicity at 10 µM is 48.9%.

Turning to `O=C(NC1CCCc2nc(N3CCOCC3)ncc21)C1CCCCC1` (configuration not stated), the cytotoxicity at 10 µM is -19.9%.

As for `CCCOC1CCCN(C(=O)c2ccnnc2)C1` (configuration not stated), the cytotoxicity at 10 µM is -20.6%.

For `CC(C)Cc1cc(NC(=O)c2ccccc2F)n(C)n1`, the cytotoxicity at 10 µM was -6.48%.

As for `C[C@@H]1CN(CC(=O)NCc2ccccn2)C[C@]1(C)O`, the cytotoxicity at 10 µM was -5.68%.

Consider `Cc1cnn(C2CN(CC(=O)NCCc3ccccc3)C2)c1`, for which the cytotoxicity at 10 µM was -0.956%.

As to `CC(C)NC(=O)c1nc2c(s1)CCCN2c1ccccc1`, the cytotoxicity at 10 µM is 4.29%.

In the case of `COCCNS(=O)(=O)c1ccc(Cl)c(C(=O)N(C)Cc2ccsc2)c1`, the cytotoxicity at 10 µM is -1.39%.

Regarding `CC(C)(C)c1ncc2c(n1)CN(c1cc(NCCO)nc(N)n1)C2`, the cytotoxicity at 10 µM is 3.5%.

In the case of `CC(C)CCN1CC2(CCCN(C(=O)NCc3cccs3)C2)CCC1=O` (configuration not stated), the cytotoxicity at 10 µM was -11.9%.

`Cc1noc(C)c1CNC(=O)N(C)C1CCN(c2ccccc2)C1=O` (configuration not stated): the cytotoxicity at 10 µM is -8.63%.

As to `CC(C)c1nc2n(n1)CC(NCc1nc(-c3cccnc3)no1)CC2` (configuration not stated), the cytotoxicity at 10 µM came out at 4.04%.

Take `Cc1cnccc1N1CCCN(C(=O)CCn2ccnc2C)CC1`: the cytotoxicity at 10 µM is -6.32%.

Consider `Cc1ccccc1CNc1nc(O)cc(C2CC(=O)N(C)C2)n1` (configuration not stated), for which the cytotoxicity at 10 µM is -0.336%.

Consider `Cc1cnc(N2CCC(c3ccccc3)CC2)nc1-c1ccnn1C`, for which the cytotoxicity at 10 µM came to 4.68%.

Consider `Cc1nc(CC(=O)N2CCCC(n3ccnc3C(C)C)C2)cs1` (configuration not stated), for which the cytotoxicity at 10 µM is -0.354%.

Take `COC(=O)CCC(=O)NC(C)Cc1ccccc1Br` (configuration not stated): the cytotoxicity at 10 µM was -6.66%.

Turning to `CCOCC1CN(Cc2ccncc2)Cc2nn(C)cc21` (configuration not stated), the cytotoxicity at 10 µM was -79.8%.

Turning to `COc1cc(C)nc(N2CCN(C(=O)CN(C)C3CC3)CC2)n1`, the cytotoxicity at 10 µM was -4.43%.

Turning to `CN(C)S(=O)(=O)c1ccc(-c2nc(C#N)c(NC3CCCCC3)o2)o1`, the cytotoxicity at 10 µM was -16%.

Regarding `CCOc1ncccc1C(=O)NCC(O)c1ccc(F)c(F)c1` (configuration not stated), the cytotoxicity at 10 µM was 9.45%.

Take `Cc1cnc(CNC(=O)NCCOc2ncccc2Cl)s1`: the cytotoxicity at 10 µM was 8.35%.

As for `COc1cc(I)c(Cl)cc1C(=O)N(C)C`, the cytotoxicity at 10 µM is 11%.

With `Cc1cc(C)c(C(=O)N(CCO)Cc2ccccc2F)c(=O)[nH]1`, the cytotoxicity at 10 µM was -0.626%.

On to `CCCC1CN(CC(C)C)C(=O)c2cccnc2O1` (configuration not stated), for which the cytotoxicity at 10 µM was determined as 3.04%.

In the case of `CCC[C@@H]1CN(Cc2cnc(-c3cccs3)nc2)C[C@H]1C(=O)O`, the cytotoxicity at 10 µM is -22.9%.

In the case of `CCc1ncc2c(n1)CN(CC(=O)N1CCc3sccc3C1)CC2`, the cytotoxicity at 10 µM was found to be 4.83%.

`CN1CCCC(N(C)C(=O)c2ccc(NC(=O)c3cc[nH]n3)cc2)C1` (configuration not stated): the cytotoxicity at 10 µM was determined as 0.624%.

For the compound `Cc1ccccc1OCCn1cnc2oc(C)c(C(=O)O)c2c1=O`, the cytotoxicity at 10 µM is 11%.

For `NCCC1CN(Cc2cnc3c(-c4ccccc4)cnn3c2)CCO1` (configuration not stated), the cytotoxicity at 10 µM was -3.92%.
